Assay results taken from ChEMBL document CHEMBL5724801, “EUbOPEN Chemogenomics Library - Multiplex” (2024).
Several values for one entry are separate records, joined by “and”; a condition that tells them apart may be missing. Equal entries are not always repeated.

Tested on: Fibroblast
Test: Multiplex assay against human fibroblast
Assay type: toxicity, cell-based
Procedure, shortened: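 Per cents of healthy-nucleus cells form the tubulin, mitochondrial-mass and membrane-permeability phenotype values. Live cells were stained at seeding with Hoechst33342, BioTracker Green Microtubule Cytoskeleton Dye, MitoTracker Red and Annexin V Alexa Fluor 680. After compound addition they were imaged on a CQ1 microscope at 37°C and 5% CO2, and CellPathfinder machine-learning gating split them into Hoechst high-intensity objects or normal cells, normal cells into healthy, pyknosed or fragmented nuclei, and pyknosed cells into mitotic or apoptotic.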

[1] = 12 h, 10 µM, compound concentration 10 uM
[2] = 24 h, 10 µM, compound concentration 10 uM
[3] = 48 h, 10 µM, compound concentration 10 uM
[4] = 12 h, 1 µM, compound concentration 1 uM
[5] = 24 h, 1 µM, compound concentration 1 uM
[6] = 48 h, 1 µM, compound concentration 1 uM

Compound: CCC(=O)N1CCN(c2ccc(-n3c(=O)ccc4cnc5ccc(-c6cnc7ccccc7c6)cc5c43)cc2C(F)(F)F)CC1 [TORIN1]
- Population Healthy Nuclei (%) [1]: 60% and 44%
- Population Membrane Permeable-Phenotype (%) [1]: 1%
- Population Mitochondria Different-Phenotype (%) [1]: 5% and 0%
- Population Mitotic Cells (%) [1]: 72% and 65%
- Population Normal (%) [1]: 94% and 90%
- Population Tubulin-Different-Phenotype (%) [1]: 62% and 64%
- Total Cell Count [1]: 155 and 131
- Population Healthy Nuclei (%) [2]: 57%
- Population Membrane Permeable-Phenotype (%) [2]: 0%
- Population Mitochondria Different-Phenotype (%) [2]: 10% and 5%
- Population Mitotic Cells (%) [2]: 66% and 56%
- Population Normal (%) [2]: 96% and 93%
- Population Tubulin-Different-Phenotype (%) [2]: 62% and 59%
- Total Cell Count [2]: 137 and 128
- Population Apoptotic (%) [3]: 80%
- Population Healthy Nuclei (%) [3]: 72% and 62%
- Population Membrane Permeable-Phenotype (%) [3]: 0% and 8%
- Population Mitotic Cells (%) [3]: 20% and 46%
- Population Normal (%) [3]: 96% and 95%
- Population Pyknosed Nuclei (%) [3]: 10%
- Population Tubulin-Different-Phenotype (%) [3]: 67% and 61%
- Total Cell Count [3]: 127 and 136

Compound: CC(C)(C)c1ccc(S(=O)(=O)Nc2ccc(Cl)cc2C(=O)c2cc[n+]([O-])cc2)cc1 [VERCIRNON]
- Population Apoptotic (%) [4]: 63% and 50%
- Population Fragmented Nuclei (%) [4]: 19% and 27%
- Population Healthy Nuclei (%) [4]: 65% and 46%
- Population Hoechst High Intensity Objects (%) [4]: 2% and 7%
- Population Membrane Permeable-Phenotype (%) [4]: 1% and 6%
- Population Mitochondria Different-Phenotype (%) [4]: 3% and 1%
- Population Mitotic Cells (%) [4]: 36% and 50%
- Population Normal (%) [4]: 97% and 92%
- Population Pyknosed Nuclei (%) [4]: 15% and 25%
- Population Tubulin-Different-Phenotype (%) [4]: 20% and 41%
- Total Cell Count [4]: 148 and 152
- Population Apoptotic (%) [1]: 59% and 48%
- Population Fragmented Nuclei (%) [1]: 14% and 30%
- Population Healthy Nuclei (%) [1]: 64% and 44%
- Population Hoechst High Intensity Objects (%) [1]: 3% and 5%
- Population Membrane Permeable-Phenotype (%) [1]: 3% and 8%
- Population Mitochondria Different-Phenotype (%) [1]: 1% and 10%
- Population Mitotic Cells (%) [1]: 40% and 51%
- Population Normal (%) [1]: 96% and 94%
- Population Pyknosed Nuclei (%) [1]: 21% and 25%
- Population Tubulin-Different-Phenotype (%) [1]: 46% and 66%
- Total Cell Count [1]: 107 and 114
- Population Apoptotic (%) [5]: 55% and 54%
- Population Fragmented Nuclei (%) [5]: 23% and 25%
- Population Healthy Nuclei (%) [5]: 62% and 57%
- Population Hoechst High Intensity Objects (%) [5]: 0% and 7%
- Population Membrane Permeable-Phenotype (%) [5]: 4% and 7%
- Population Mitochondria Different-Phenotype (%) [5]: 1%
- Population Mitotic Cells (%) [5]: 45%
- Population Normal (%) [5]: 99% and 92%
- Population Pyknosed Nuclei (%) [5]: 14% and 16%
- Population Tubulin-Different-Phenotype (%) [5]: 27% and 40%
- Total Cell Count [5]: 141 and 142
- Population Apoptotic (%) [2]: 66% and 41%
- Population Fragmented Nuclei (%) [2]: 16% and 32%
- Population Healthy Nuclei (%) [2]: 66% and 42%
- Population Hoechst High Intensity Objects (%) [2]: 1% and 0%
- Population Mitochondria Different-Phenotype (%) [2]: 2% and 9%
- Population Mitotic Cells (%) [2]: 33% and 58%
- Population Normal (%) [2]: 98% and 99%
- Population Pyknosed Nuclei (%) [2]: 16% and 24%
- Population Tubulin-Different-Phenotype (%) [2]: 40% and 82%
- Total Cell Count [2]: 114 and 120
- Population Apoptotic (%) [6]: 61% and 62%
- Population Fragmented Nuclei (%) [6]: 29% and 32%
- Population Healthy Nuclei (%) [6]: 58% and 55%
- Population Hoechst High Intensity Objects (%) [6]: 1% and 6%
- Population Membrane Permeable-Phenotype (%) [6]: 1% and 6%
- Population Mitochondria Different-Phenotype (%) [6]: 1% and 9%
- Population Mitotic Cells (%) [6]: 38% and 37%
- Population Normal (%) [6]: 98% and 93%
- Population Pyknosed Nuclei (%) [6]: 12% and 11%
- Population Tubulin-Different-Phenotype (%) [6]: 25% and 37%
- Total Cell Count [6]: 151 and 145
- Population Apoptotic (%) [3]: 62% and 46%
- Population Fragmented Nuclei (%) [3]: 22% and 42%
- Population Healthy Nuclei (%) [3]: 64% and 46%
- Population Hoechst High Intensity Objects (%) [3]: 2% and 4%
- Population Mitochondria Different-Phenotype (%) [3]: 0% and 12%
- Population Mitotic Cells (%) [3]: 37% and 53%
- Population Normal (%) [3]: 97% and 95%
- Population Pyknosed Nuclei (%) [3]: 13% and 11%
- Population Tubulin-Different-Phenotype (%) [3]: 38% and 72%
- Total Cell Count [3]: 120 and 122

Compound: O=C(NCCNCC(O)COc1ccc(O)cc1)N1CCOCC1.O=C(NCCNCC(O)COc1ccc(O)cc1)N1CCOCC1.O=C(O)/C=C/C(=O)O (centres undefined) [XAMOTEROL FUMARATE]
- Population Apoptotic (%) [4]: 63% and 43%
- Population Fragmented Nuclei (%) [4]: 15% and 23%
- Population Healthy Nuclei (%) [4]: 67% and 53%
- Population Hoechst High Intensity Objects (%) [4]: 2% and 4%
- Population Mitochondria Different-Phenotype (%) [4]: 4% and 7%
- Population Mitotic Cells (%) [4]: 36% and 56%
- Population Normal (%) [4]: 97% and 95%
- Population Pyknosed Nuclei (%) [4]: 17% and 23%
- Population Tubulin-Different-Phenotype (%) [4]: 24% and 55%
- Total Cell Count [4]: 114 and 167
- Population Apoptotic (%) [1]: 30% and 17%
- Population Fragmented Nuclei (%) [1]: 21% and 30%
- Population Healthy Nuclei (%) [1]: 64% and 49%
- Population Hoechst High Intensity Objects (%) [1]: 4% and 5%
- Population Membrane Permeable-Phenotype (%) [1]: 2% and 4%
- Population Mitochondria Different-Phenotype (%) [1]: 5% and 11%
- Population Mitotic Cells (%) [1]: 70% and 82%
- Population Normal (%) [1]: 95% and 94%
- Population Pyknosed Nuclei (%) [1]: 14% and 20%
- Population Tubulin-Different-Phenotype (%) [1]: 32% and 43%
- Total Cell Count [1]: 143 and 154
- Population Apoptotic (%) [5]: 68% and 50%
- Population Fragmented Nuclei (%) [5]: 20% and 28%
- Population Healthy Nuclei (%) [5]: 63% and 52%
- Population Hoechst High Intensity Objects (%) [5]: 1% and 2%
- Population Mitochondria Different-Phenotype (%) [5]: 2% and 6%
- Population Mitotic Cells (%) [5]: 31% and 50%
- Population Normal (%) [5]: 98% and 97%
- Population Pyknosed Nuclei (%) [5]: 15% and 19%
- Population Tubulin-Different-Phenotype (%) [5]: 25% and 63%
- Total Cell Count [5]: 121 and 149
- Population Apoptotic (%) [2]: 62% and 42%
- Population Fragmented Nuclei (%) [2]: 20% and 34%
- Population Healthy Nuclei (%) [2]: 67% and 54%
- Population Hoechst High Intensity Objects (%) [2]: 1%
- Population Membrane Permeable-Phenotype (%) [2]: 0% and 5%
- Population Mitochondria Different-Phenotype (%) [2]: 0% and 8%
- Population Mitotic Cells (%) [2]: 37% and 57%
- Population Normal (%) [2]: 98%
- Population Pyknosed Nuclei (%) [2]: 12% and 11%
- Population Tubulin-Different-Phenotype (%) [2]: 31% and 41%
- Total Cell Count [2]: 135 and 172
- Population Apoptotic (%) [6]: 65% and 40%
- Population Fragmented Nuclei (%) [6]: 27% and 42%
- Population Healthy Nuclei (%) [6]: 57% and 46%
- Population Hoechst High Intensity Objects (%) [6]: 1% and 2%
- Population Membrane Permeable-Phenotype (%) [6]: 1% and 7%
- Population Mitochondria Different-Phenotype (%) [6]: 2% and 4%
- Population Mitotic Cells (%) [6]: 35% and 60%
- Population Normal (%) [6]: 98% and 97%
- Population Pyknosed Nuclei (%) [6]: 15% and 10%
- Total Cell Count [6]: 131 and 140
- Population Apoptotic (%) [3]: 56% and 52%
- Population Fragmented Nuclei (%) [3]: 25% and 33%
- Population Healthy Nuclei (%) [3]: 62% and 54%
- Population Hoechst High Intensity Objects (%) [3]: 4% and 3%
- Population Membrane Permeable-Phenotype (%) [3]: 1% and 6%
- Population Mitochondria Different-Phenotype (%) [3]: 3% and 4%
- Population Mitotic Cells (%) [3]: 43% and 47%
- Population Normal (%) [3]: 95% and 96%
- Population Pyknosed Nuclei (%) [3]: 11%
- Population Tubulin-Different-Phenotype (%) [3]: 33% and 48%
- Total Cell Count [3]: 144 and 157
